From ChEMBL document CHEMBL4665801, “Pyrazole-Based Lactate Dehydrogenase Inhibitors with Optimized Cell Activity and Pharmacokinetic Properties” (J Med Chem, 2020)
Active and inactive are the calls of the source. No rule for the calls is given here.

Legend:
[1] = target: T1, L-lactate dehydrogenase A chain (Homo sapiens, UniProt P00338); assay: Inhibition of recombinant human LDHA using sodium pyruvate as substrate preincubated for 5 mins followed by diaphorase/resazurin addition and measured after 20 mins by fluorescence based assay
[2] = target: T1, L-lactate dehydrogenase A chain; assay: Inhibition of LDHA in human A673 cells assessed as decrease in lactate production incubated for 2 hrs by lactate oxidase-coupled fluorescence based assay; assay type: cell-based
A673 = assay: Cytotoxicity against human A673 cells assessed as reduction in cell viability after 48 hrs by CellTiter-Glo assay; assay type: functional, cell-based; settings: A673, 48 h
[3] = target: T1, L-lactate dehydrogenase A chain; assay: Inhibition of LDHA in human MIA PaCa-2 cells assessed as decrease in lactate production incubated for 2 hrs by lactate oxidase-coupled fluorescence based assay; assay type: cell-based
[4] = target: T1, L-lactate dehydrogenase A chain; assay: Inhibition of GS[HiBiT]GS-tagged LDHA (unknown origin) expressed in HEK-293T cells measured after 1 hr by […]; assay type: cell-based
Outline: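 HEK293T cells were transiently transfected for 24 h with CMV-driven LDHA carrying a C-terminal GS[HiBiT]GS tag, then reseeded at 2500 cells/well in DPBS with Ca/Mg and 1 g/L glucose. […] Cells were lysed with NP40, and 11S (100 nM final) plus furimazine was added.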

[5] = target: L-lactate dehydrogenase B chain (Homo sapiens) (UniProt P07195); assay: Inhibition of recombinant human LDHB using sodium pyruvate as substrate preincubated for 5 mins followed by diaphorase/resazurin addition and measured after 20 mins by fluorescence based assay
Chain of L-lactate dehydrogenase B chain (Homo sapiens) (P07195 2-334 limits assumed): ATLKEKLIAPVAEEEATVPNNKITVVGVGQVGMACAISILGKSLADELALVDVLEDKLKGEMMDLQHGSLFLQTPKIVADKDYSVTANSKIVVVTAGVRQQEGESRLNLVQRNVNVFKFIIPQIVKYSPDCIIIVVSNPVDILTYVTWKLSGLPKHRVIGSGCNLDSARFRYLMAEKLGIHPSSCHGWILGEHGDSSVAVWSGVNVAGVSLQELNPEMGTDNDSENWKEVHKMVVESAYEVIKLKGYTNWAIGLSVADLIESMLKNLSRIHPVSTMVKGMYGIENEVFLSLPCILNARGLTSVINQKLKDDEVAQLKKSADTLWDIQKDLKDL

Sus scrofa = species on record: Sus scrofa; assay: Inhibition of porcine heart MDH using malic acid as substrate preincubated for 10 mins followed by substrate addition and measured after 5 mins by resazurin based fluorescence based assay; settings: time 15.0 min
MIA PaCa-2 = assay: Cytotoxicity against human MIA PaCa-2 cells assessed as reduction in cell viability after 48 hrs by CellTiter-Glo assay; assay type: functional, cell-based; settings: MIA PaCa-2, 48 h

SMILES	IC50 [1]	IC50 ([2]; a673)	IC50 (A673)	IC50 [3]	IC50 [4]	inhibition [5]	inhibition (Sus scrofa)	IC50 [2]	IC50 (MIA PaCa-2)
NS(=O)(=O)c1ccc(Cc2c(-c3ccc(F)c(C#CC4CCOC4)c3)nn(-c3nc(C(=O)O)cs3)c2CC2CC2)cc1F (stereo not given)	7 nM	1270 nM	973 nM	831 nM	89 nM	Active	inactive		
NS(=O)(=O)c1ccc(Cc2c(-c3ccc(F)c(C#CC4CCNCC4)c3)nn(-c3nc(C(=O)O)cs3)c2CC2CC2)cc1F	15 nM			8910 nM	2580 nM	Active	inactive	12200 nM	17300 nM
NS(=O)(=O)c1ccc(Cc2c(-c3ccc(F)c(C#CCN4CCCC4)c3)nn(-c3nc(C(=O)O)cs3)c2CC2CC2)cc1F	8 nM			1010 nM	267 nM	Active	inactive	1090 nM	
NS(=O)(=O)c1ccc(Cc2c(-c3cccc(C#Cc4ccc(C5CCC5)s4)c3)nn(-c3nc(C(=O)O)cs3)c2CCC2CC2)cc1F	636 nM		571 nM	379 nM	299 nM	Active	inactive	572 nM	
CC#Cc1cccc(-c2nn(-c3nc(C(=O)O)cs3)c(CC3CC3)c2Cc2ccc(S(N)(=O)=O)c(F)c2)c1	9 nM			525 nM	150 nM	Active	inactive	713 nM	619 nM
Cc1ccsc1C#Cc1cccc(-c2nn(-c3nc(C(=O)O)cs3)c(CC3CC3)c2Cc2ccc(S(N)(=O)=O)c(F)c2)c1	101 nM			417 nM	119 nM	Active	inactive	390 nM	452 nM
NS(=O)(=O)c1ccc(Cc2c(-c3ccc(F)c(C#CCN4CCOCC4)c3)nn(-c3nc(C(=O)O)cs3)c2CC2CC2)cc1F	107 nM		5830 nM	18900 nM	5050 nM	Active	inactive	15300 nM	
NS(=O)(=O)c1ccc(Cc2c(-c3cccc(-c4ccccc4)c3)nn(-c3nc(C(=O)O)cs3)c2CC2CC2)c(F)c1	229 nM		11500 nM	6460 nM		Active	inactive	4460 nM	5750 nM
Cc1cnc(C#Cc2cccc(-c3nn(-c4nc(C(=O)O)cs4)c(CC4CC4)c3Cc3ccc(S(N)(=O)=O)c(F)c3)c2)o1	12 nM			450 nM	119 nM	Active	inactive	525 nM	671 nM
NS(=O)(=O)c1ccc(Cc2c(-c3cccc(C#Cc4ccc(C5CCC5)s4)c3)nn(-c3nc(C(=O)O)cs3)c2CC2CC2)cc1F	169 nM			491 nM	270 nM	Active	inactive	333 nM	905 nM
Cn1cncc1C#Cc1cc(-c2nn(-c3nc(C(=O)O)cs3)c(CC3CC3)c2Cc2ccc(S(N)(=O)=O)c(F)c2)ccc1F	8 nM			1070 nM	299 nM	Active	inactive	1600 nM	1390 nM
CC(C)(C)c1ccc(C#Cc2cc(-c3nn(-c4nc(C(=O)O)cs4)c(CC4CC4)c3Cc3ccc(S(N)(=O)=O)c(F)c3)ccc2F)s1	713 nM			507 nM	10600 nM	Active	inactive	529 nM	665 nM
NS(=O)(=O)c1ccc(Cc2c(-c3cccc(C#Cc4ccc(C5CC5)s4)c3)nn(-c3nc(C(=O)O)cs3)c2CCC2CC2)cc1F	306 nM			387 nM	189 nM	Active	inactive	434 nM	265 nM
